Activity and viability data for 10 compounds are collected here from ChEMBL document CHEMBL1212863, “Synthesis, and biological evaluation of 2-(4-aminophenyl)benzothiazole derivatives as photosensitizing agents” (2010).

The nature of assay [1]: Cell cycle arrest in human BCC cells assessed as accumulation at sub G1 phase at 4 uM incubated for 4 hrs followed by 1 J/cm'2 UV irradiation measured after 24 hrs […]. It is filed as functional. An outline of the steps:
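BCC cells (ATCC; RPMI1640, 10% FCS) exposed 4 h to agent, rinsed, irradiated in PBS with UVA (365 nm peak, 0.75 mW/cm²) at 1 J/cm². After 24 h, cells were fixed in 50% cold ethanol at −20 °C, treated with 100 µg/mL RNase A for 20 min at 37 °C, and stained with 50 µg/mL PI. 10,000 events were read by flow cytometry; the sub-G1 fraction was counted as apoptotic.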

The subject of assay [2] is BCC. Description: Inhibition of MAPK phosphorylation in human BCC cells at 4 uM incubated for 4 hrs followed by 1 J/cm'2 UV irradiation. The assay is classed as cell-based. The gist of the method:
(§1)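 BCC cells were exposed to drug with UVA irradiation. Blots were blocked in 5% milk/PBS-T and probed for total and phospho-ERK, p38 and JNK. HRP secondaries and chemiluminescence were used; bands were quantified by densitometric scanning.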

Assay [3] in a line: Induction of apoptosis in human BCC cells assessed as caspase3 activation at 4 uM incubated for 4 hrs followed by 1 J/cm'2 UV irradiation measured after 24 hrs […]. In general terms: A flow cytometer gives signals particle by particle.
The subject of assay [4] is BCC. The assay is described as follows: Induction of apoptosis in human BCC cells assessed as increase in intracellular H2O2 level at 4 uM incubated for 4 hrs followed by 1 J/cm'2 UV irradiation […]. The assay is classed as functional, cell-based. The gist of the method: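 ROS was measured in BCC cells given 0–4 µM drug, with or without catalase (800 U/mL) pretreatment, and then irradiated with UVA. Immediately after irradiation, DCFH-DA (10 µM) was added for 30 min at 37 °C. DCF fluorescence was read by flow cytometry on FL-1.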

Assay [5] can be described thus: Induction of apoptosis in human BCC cells assessed as decrease in intracellular ATP level at 2 uM incubated for 4 hrs followed by 1 J/cm'2 UV irradiation […]. More on the design: scale not given: the % may be the effect or the level left. It is filed as functional.
A short description of assay [6]: Induction of apoptosis in human BCC cells assessed as caspase3 activation at 4 uM incubated for 4 hrs followed by 1 J/cm'2 UV irradiation measured after 24 hrs […]. Conditions: in the assay text read “2 uM” for “4 uM”. The assay is classed as functional. An outline of the steps:
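Caspase-3 was measured in BCC cells 24 h after 4 h drug exposure and 1 J/cm² UVA (365 nm) given in PBS. Pellets were lysed in cold buffer (25 µL per 10⁶ cells), spun at 12,000 rpm for 10 min at 4 °C, and the supernatant assayed colorimetrically by pNA release at 405 nm. Results are mean SD.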

A short description of assay [7]: Phototoxicity against human BCC cells assessed as cell viability at 4 uM incubated for 4 hrs followed by 1 J/cm'2 UV irradiation measured after 24 hrs by MTT assay. It is filed as functional. Conditions: light or radiation study, read-out: Activity. The gist of the method:
(§2)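 MTT assay: BCC cells were seeded at 2500/well and attached overnight. Cells were incubated 4 h with drug in triplicate, rinsed, irradiated in PBS with 365 nm UVA (0.25, 0.5 or 1 J/cm²), then returned to medium. After 24 h, MTT was added for 2 h at 37 °C, formazan was dissolved in DMSO, and absorbance was read at 540 nm relative to untreated controls.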
Background: Tetrazolium dyes change colour on reduction, which living cells bring about.

A short description of assay [8]: Phototoxicity against human BCC cells assessed as cell viability at 4 uM incubated for 4 hrs followed by 0.25 J/cm'2 UV irradiation measured after 24 hrs by MTT assay. The assay is classed as functional. As to conditions: light or radiation study, read-out: Activity. The gist of the method: as §2
Assay [9] has as its target c-Jun N-terminal kinase, JNK (Homo sapiens) (UniProt P45983+P53779+P45984). Description: Inhibition of JNK phosphorylation in human BCC cells at 4 uM incubated for 4 hrs followed by 1 J/cm'2 UV irradiation. It is filed as cell-based. The gist of the method:
as §1

Assay [10] in a line: Induction of apoptosis in human BCC cells assessed as decrease in intracellular ATP level at 4 uM incubated for 4 hrs followed by 1 J/cm'2 UV irradiation […]. It is filed as functional. Set-up: scale not given: the % may be the effect or the level left.
Assay [11] deals with BCC. The assay is described as follows: Induction of apoptosis in human BCC cells assessed as decrease in mitochondrial potential at 2 uM incubated for 4 hrs followed by 1 J/cm'2 UV irradiation measured after 24 hrs. The assay is classed as functional, cell-based. The gist of the method: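 BCC dishes grown 24 h were pretreated 4 h at 0, 2 or 4 µM and given 1 J/cm² UVA, then trypsinized. Cells were stained 30 min at room temperature with DiOC₆ (100 nM/mL), washed, and read immediately by flow cytometry (FL-1, 530/30 nm). The percentage of cells with reduced Δψmt was scored from 10,000 cells. Three independent experiments were run.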

The nature of assay [12]: Phototoxicity against human BCC cells assessed as cell viability at 4 uM incubated for 4 hrs followed by 0.5 J/cm'2 UV irradiation measured after 24 hrs by MTT assay. The assay is classed as functional. Conditions: light or radiation study, read-out: Activity. The gist of the method: as §2
In assay [13] the test system is BCC. Description: Induction of ERK phosphorylation in human BCC cells at 4 uM incubated for 4 hrs followed by 1 J/cm'2 UV irradiation.

Calls of active or inactive are those of the source. The calls are words filed in the database; no cut-off is given here.

Regarding `Nc1ccc(-c2nc3ccccc3s2)cc1`, the Activity in assay [1] amounted to 6.5%.

For the compound `Nc1ccc(-c2nc3ccc(C(F)(F)F)cc3s2)cc1`, the Activity in [1] was 35.4%; in [3], 27.5%; in assay [5] it was 30%; in assay [6], 19.5%; in [10], 45%. The result (with BCC [2]; in assay [9]) was inactive. For the same compound, the result in the assay on BCC [4], in the assay on BCC [11] and in the assay with BCC [13] was Active. Besides, the figures for the viability at 4 µM in assay [7], in assay [8] and in assay [12] were 45%, 71% and 65%, respectively.

`Cc1ccc2nc(-c3ccc(N)cc3)sc2c1`: the Activity in assay [1] amounted to 13.4%.

For `CCc1ccc2nc(-c3ccc(N)c(C)c3)sc2c1`, the Activity in [1] is 13.8%.

Consider `COc1ccc2nc(-c3ccc(N)cc3)sc2c1`, for which the Activity in [1] was found to be 6.5%.

Consider `COc1cccc2nc(-c3ccc(N)cc3)sc12`, for which the Activity in assay [1] was 24.4%.

On to `CCc1ccc2nc(-c3ccc(N)cc3)sc2c1`, for which, in assay [1], the Activity was found to be 29.2%.

For `COc1ccc2nc(-c3ccc(N)c(C)c3)sc2c1`, the Activity in assay [1] amounted to 14.8%.

On to `Cc1cc(-c2nc3ccccc3s2)ccc1N`, for which the Activity in assay [1] worked out at 13.6%.

On to `Cc1cc(-c2nc3ccc(C(F)(F)F)cc3s2)ccc1N`, for which the Activity in [1] worked out at 6.4%.
